{
  "source": "ChEMBL document CHEMBL4431376",
  "about": "“CZ415, a Highly Selective mTOR Inhibitor Showing in Vivo Efficacy in a Collagen Induced Arthritis Model” (ACS Med Chem Lett, 2016)",
  "key": {"[1]": {"experiment": "Kinetic solubility of compound by chemiluminescent nitrogen detection method", "format": "physicochemical", "conditions": "read-out: Kinetic_solubility; call rule not given here", "summary_of_the_method": "(§1)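 logD measured at pH 7.4. Kinetic solubility measured by CLND. Solubility also measured in FaSSIF and FeSSIF biorelevant media.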"}, "[2]": {"experiment": "Toxicity in DBA/1 OlaHsd mouse immunized with bovine type2 collagen in Freund's complete adjuvant assessed as body weight loss at 10 mg/kg, po bid administered starting on day 22 post immunization measured on day 26 post immunization", "format": "organism-based", "conditions": "in vivo", "summary_of_the_method": "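Semiestablished CIA design. Mice received bovine type II collagen at day 0 with a boost at day 21. Dosing at 10 mg/kg PO bid ran from day 22 to day 34, in 5% DMSO/95% (10% kleptose), n = 10 per group; normal controls n = 4. Paws were scored daily for erythema and swelling (0–5), summarized as AUC. Body weight was tracked over time.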"}, "[3]": {"experiment": "Tmax in Sprague-Dawley rat at 3 mg/kg, po administered through gavage by LC-MS/MS analysis", "format": "ADME, organism-based", "conditions": "in vivo", "summary_of_the_method": "(§2)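 Rats (n = 3 per route) given a 1 mg/kg intravenous bolus or 3 mg/kg as an oral solution. Vehicle was 5% DMSO/95% (10% Kleptose). Plasma concentration was followed over time to derive PK parameters and oral bioavailability. Clearance was also expressed relative to liver blood flow.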"}, "Cytochrome P450 1A": {"biological_target": "T1, Cytochrome P450 1A (Homo sapiens, UniProt P04798+P05177)", "T1 sequence (P04798 whole entry)": "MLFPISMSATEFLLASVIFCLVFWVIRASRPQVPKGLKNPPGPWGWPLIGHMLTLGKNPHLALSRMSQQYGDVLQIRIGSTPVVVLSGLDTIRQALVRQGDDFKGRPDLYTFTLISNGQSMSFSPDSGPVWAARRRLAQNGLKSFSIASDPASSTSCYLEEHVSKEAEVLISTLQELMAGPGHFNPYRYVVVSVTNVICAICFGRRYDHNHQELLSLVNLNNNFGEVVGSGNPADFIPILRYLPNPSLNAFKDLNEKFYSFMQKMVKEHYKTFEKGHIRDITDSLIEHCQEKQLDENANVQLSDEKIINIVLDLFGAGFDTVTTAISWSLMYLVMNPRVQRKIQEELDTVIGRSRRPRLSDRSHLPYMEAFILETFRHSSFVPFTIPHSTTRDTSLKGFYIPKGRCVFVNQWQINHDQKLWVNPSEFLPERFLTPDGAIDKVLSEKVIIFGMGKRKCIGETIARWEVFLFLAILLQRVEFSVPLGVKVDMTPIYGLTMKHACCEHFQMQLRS", "T1 sequence (P05177 whole entry)": "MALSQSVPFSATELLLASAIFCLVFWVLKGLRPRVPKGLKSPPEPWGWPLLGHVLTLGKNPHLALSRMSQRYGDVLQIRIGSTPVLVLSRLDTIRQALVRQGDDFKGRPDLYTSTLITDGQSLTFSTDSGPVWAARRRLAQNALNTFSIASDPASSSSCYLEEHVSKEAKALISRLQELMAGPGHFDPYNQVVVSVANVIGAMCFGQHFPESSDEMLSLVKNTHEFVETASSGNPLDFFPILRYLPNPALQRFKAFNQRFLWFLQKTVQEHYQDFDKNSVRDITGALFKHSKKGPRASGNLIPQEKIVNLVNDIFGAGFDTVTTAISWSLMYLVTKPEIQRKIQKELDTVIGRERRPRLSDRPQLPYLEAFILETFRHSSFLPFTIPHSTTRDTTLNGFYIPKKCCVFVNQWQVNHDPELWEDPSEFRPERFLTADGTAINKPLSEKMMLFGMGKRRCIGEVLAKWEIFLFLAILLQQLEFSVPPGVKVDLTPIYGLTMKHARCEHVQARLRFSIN", "experiment": "Inhibition of CYP1A in human liver microsomes"}, "[4]": {"experiment": "Distribution coefficient, logD of compound at pH 7.4", "format": "physicochemical", "conditions": "octanol/water", "summary_of_the_method": "as §1"}, "[5]": {"experiment": "AUC (0 to infinity) in Sprague-Dawley rat at 1 mg/kg, iv as bolus dose by LC-MS/MS analysis", "format": "ADME, organism-based", "parameters": "dose 1 mg/kg, route intravenous, time infinity", "conditions": "in vivo", "summary_of_the_method": "as §2"}, "[6]": {"experiment": "AUC (0 to infinity) in Sprague-Dawley rat at 3 mg/kg, po administered through gavage by LC-MS/MS analysis", "format": "ADME, organism-based", "parameters": "dose 3 mg/kg, route oral, time infinity", "conditions": "in vivo", "summary_of_the_method": "as §2"}, "[7]": {"experiment": "Volume of distribution at steady state in Sprague-Dawley rat at 1 mg/kg, iv as bolus dose or 3 mg/kg, po administered through gavage measured up to 8 hrs by LC-MS/MS analysis", "format": "ADME, organism-based", "conditions": "in vivo, read-out: Vdss", "summary_of_the_method": "as §2"}, "Mus musculus [8]": {"species": "Mus musculus", "experiment": "animal or person", "conditions": "C57BL/6J"}, "Cytochrome P450 2C19": {"biological_target": "Cytochrome P450 2C19 (Homo sapiens, UniProt P33261)", "sequence (P33261 whole entry)": "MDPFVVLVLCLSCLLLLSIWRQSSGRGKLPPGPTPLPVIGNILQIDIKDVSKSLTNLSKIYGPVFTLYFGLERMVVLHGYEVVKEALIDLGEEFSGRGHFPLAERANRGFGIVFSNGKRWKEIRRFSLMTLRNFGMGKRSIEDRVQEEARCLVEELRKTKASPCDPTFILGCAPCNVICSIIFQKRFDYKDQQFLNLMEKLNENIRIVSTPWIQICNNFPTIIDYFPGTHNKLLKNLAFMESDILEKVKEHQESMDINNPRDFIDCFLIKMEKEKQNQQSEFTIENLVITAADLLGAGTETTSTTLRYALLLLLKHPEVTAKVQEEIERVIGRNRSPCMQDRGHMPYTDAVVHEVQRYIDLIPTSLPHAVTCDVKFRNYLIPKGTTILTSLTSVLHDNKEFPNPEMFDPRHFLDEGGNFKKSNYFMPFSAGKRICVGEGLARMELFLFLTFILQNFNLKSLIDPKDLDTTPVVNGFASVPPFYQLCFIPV", "experiment": "Inhibition of CYP2C19 in human liver microsomes", "format": "ADME"}, "[9]": {"experiment": "Protein binding in rat plasma", "format": "ADME, cell-free", "conditions": "read-out: PPB (converted)", "summary_of_the_method": "(§3)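 Plasma protein binding was determined in rat, mouse and human plasma, expressed as % bound.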"}, "Cytochrome P450 2D6": {"biological_target": "Cytochrome P450 2D6 (Homo sapiens, UniProt P10635)", "sequence (P10635 whole entry)": "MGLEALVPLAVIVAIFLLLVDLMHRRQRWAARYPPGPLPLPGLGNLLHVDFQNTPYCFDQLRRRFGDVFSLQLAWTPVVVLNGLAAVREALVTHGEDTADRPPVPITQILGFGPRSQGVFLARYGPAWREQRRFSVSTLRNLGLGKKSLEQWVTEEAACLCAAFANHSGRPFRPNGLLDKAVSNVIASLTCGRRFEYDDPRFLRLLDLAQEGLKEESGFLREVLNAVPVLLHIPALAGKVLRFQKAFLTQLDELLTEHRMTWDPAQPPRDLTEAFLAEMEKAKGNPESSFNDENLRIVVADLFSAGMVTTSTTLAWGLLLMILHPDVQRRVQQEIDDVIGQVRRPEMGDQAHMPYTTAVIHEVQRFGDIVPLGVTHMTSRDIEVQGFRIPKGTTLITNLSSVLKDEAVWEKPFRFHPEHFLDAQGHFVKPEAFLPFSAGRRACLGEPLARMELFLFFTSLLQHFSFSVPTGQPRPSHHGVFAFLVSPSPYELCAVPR", "experiment": "Inhibition of CYP2D6 in human liver microsomes", "format": "ADME"}, "[10]": {"experiment": "Plasma clearance in Sprague-Dawley rat at 1 mg/kg, iv as bolus dose or 3 mg/kg, po administered through gavage measured up to 8 hrs by LC-MS/MS analysis", "format": "ADME, organism-based", "summary_of_the_method": "as §2"}, "[11]": {"experiment": "Cmax in Sprague-Dawley rat at 1 mg/kg, iv as bolus dose by LC-MS/MS analysis", "format": "ADME, organism-based", "parameters": "dose 1 mg/kg, route intravenous", "conditions": "in vivo", "summary_of_the_method": "as §2"}, "[12]": {"biological_target": "Voltage-gated inwardly rectifying potassium channel KCNH2 (Homo sapiens, UniProt Q12809)", "sequence (Q12809 whole entry)": "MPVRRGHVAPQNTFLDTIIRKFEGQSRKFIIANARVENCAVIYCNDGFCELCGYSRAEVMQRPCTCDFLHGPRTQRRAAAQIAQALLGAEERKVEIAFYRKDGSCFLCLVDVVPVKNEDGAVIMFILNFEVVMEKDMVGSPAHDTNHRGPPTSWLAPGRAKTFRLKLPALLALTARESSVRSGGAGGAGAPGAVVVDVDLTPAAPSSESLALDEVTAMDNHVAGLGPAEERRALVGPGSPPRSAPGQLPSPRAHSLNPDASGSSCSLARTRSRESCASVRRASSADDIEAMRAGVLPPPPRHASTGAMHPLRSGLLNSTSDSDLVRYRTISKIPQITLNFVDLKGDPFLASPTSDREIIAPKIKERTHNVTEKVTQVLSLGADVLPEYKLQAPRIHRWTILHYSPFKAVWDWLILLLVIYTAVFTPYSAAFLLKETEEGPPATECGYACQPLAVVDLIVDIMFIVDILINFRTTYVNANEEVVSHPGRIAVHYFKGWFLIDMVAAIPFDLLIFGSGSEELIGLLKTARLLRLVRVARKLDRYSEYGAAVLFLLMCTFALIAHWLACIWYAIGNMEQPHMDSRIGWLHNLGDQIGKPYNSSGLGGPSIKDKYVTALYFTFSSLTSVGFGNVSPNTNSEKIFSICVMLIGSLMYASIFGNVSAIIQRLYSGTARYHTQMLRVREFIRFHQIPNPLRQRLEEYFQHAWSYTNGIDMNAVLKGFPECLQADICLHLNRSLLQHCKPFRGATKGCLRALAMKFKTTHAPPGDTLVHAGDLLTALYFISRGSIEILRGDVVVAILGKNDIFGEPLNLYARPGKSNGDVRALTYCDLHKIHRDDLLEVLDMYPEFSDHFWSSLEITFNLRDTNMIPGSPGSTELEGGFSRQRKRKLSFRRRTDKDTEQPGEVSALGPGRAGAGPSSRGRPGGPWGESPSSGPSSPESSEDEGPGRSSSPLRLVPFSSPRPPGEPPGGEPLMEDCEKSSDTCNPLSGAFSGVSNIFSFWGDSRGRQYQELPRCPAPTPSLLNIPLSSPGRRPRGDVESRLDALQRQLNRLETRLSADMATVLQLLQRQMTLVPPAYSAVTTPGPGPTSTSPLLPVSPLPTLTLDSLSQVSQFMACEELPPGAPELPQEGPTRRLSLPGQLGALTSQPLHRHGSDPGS", "experiment": "Inhibition of human ERG expressed in HEK293 cells by whole cell patch clamp assay", "format": "cell-based", "summary_of_the_method": "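hERG measured by whole-cell patch clamp in HEK293 cells, reported as IC50.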"}, "Mus musculus [13]": {"system": "Mus musculus", "experiment": "Time duration for free plasma concentration stays above invitro EC50 for human whole blood in DBA/1 OlaHsd mouse immunized with bovine type2 collagen in Freund's complete adjuvant at 10 mg/kg, po bid administered starting on day 22 post immunization measured on day 31 post immunization", "format": "ADME, organism-based", "conditions": "in vivo", "summary_of_the_method": "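Blood drug levels were measured on study day 31 in CIA mice dosed at 10 mg/kg PO bid (n = 10), with vehicle 5% DMSO/95% (10% kleptose). AUC and Cmax were derived from these levels. Time above EC50 was judged against the human whole-blood IFNγ assay EC50 and the anti-CD3 mouse PK/PD EC50.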"}, "[14]": {"experiment": "Intrinsic clearance in pooled rat liver microsomes at 1 uM incubated up to 40 mins in presence of NADPH by LC-MS/MS analysis", "format": "ADME, Microsome", "summary_of_the_method": "(§4)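 Metabolic stability was assessed in liver microsomes (rat, dog, human) and hepatocytes (dog, human). Intrinsic clearance was calculated as μL/min/g liver.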"}, "[15]": {"experiment": "Protein binding in human plasma", "format": "ADME, cell-free", "conditions": "read-out: PPB (converted)", "summary_of_the_method": "as §3"}, "[16]": {"experiment": "Intrinsic clearance in pooled human liver microsomes at 1 uM incubated up to 40 mins in presence of NADPH by LC-MS/MS analysis", "format": "ADME, Microsome", "summary_of_the_method": "as §4"}, "[17]": {"experiment": "Apparent permeability from basolateral to apical side in human CaCo2 cells", "format": "ADME, cell-based", "conditions": "Caco-2", "summary_of_the_method": "(§5)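 Caco-2 monolayer permeability, measured as Papp in the apical-to-basolateral and basolateral-to-apical directions.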"}, "Cytochrome P450 2C9": {"biological_target": "Cytochrome P450 2C9 (Homo sapiens, UniProt P11712)", "sequence (P11712 whole entry)": "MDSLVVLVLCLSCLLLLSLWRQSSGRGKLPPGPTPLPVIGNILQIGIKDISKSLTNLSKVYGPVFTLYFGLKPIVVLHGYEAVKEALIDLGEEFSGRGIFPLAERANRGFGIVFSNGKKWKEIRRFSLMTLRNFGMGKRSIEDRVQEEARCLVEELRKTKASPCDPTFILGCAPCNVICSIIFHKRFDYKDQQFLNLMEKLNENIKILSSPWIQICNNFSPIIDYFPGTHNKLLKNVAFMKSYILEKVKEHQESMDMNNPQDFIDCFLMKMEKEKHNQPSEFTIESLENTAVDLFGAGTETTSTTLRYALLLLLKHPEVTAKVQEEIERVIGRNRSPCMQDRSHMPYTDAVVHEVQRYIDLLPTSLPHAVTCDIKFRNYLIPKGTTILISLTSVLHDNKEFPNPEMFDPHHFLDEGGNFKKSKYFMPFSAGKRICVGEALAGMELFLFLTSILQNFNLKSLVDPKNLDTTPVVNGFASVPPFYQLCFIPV", "experiment": "Inhibition of CYP2C9 in human liver microsomes", "format": "ADME"}, "Cytochrome P450 3A4": {"biological_target": "Cytochrome P450 3A4 (Homo sapiens, UniProt P08684)", "sequence (P08684 whole entry)": "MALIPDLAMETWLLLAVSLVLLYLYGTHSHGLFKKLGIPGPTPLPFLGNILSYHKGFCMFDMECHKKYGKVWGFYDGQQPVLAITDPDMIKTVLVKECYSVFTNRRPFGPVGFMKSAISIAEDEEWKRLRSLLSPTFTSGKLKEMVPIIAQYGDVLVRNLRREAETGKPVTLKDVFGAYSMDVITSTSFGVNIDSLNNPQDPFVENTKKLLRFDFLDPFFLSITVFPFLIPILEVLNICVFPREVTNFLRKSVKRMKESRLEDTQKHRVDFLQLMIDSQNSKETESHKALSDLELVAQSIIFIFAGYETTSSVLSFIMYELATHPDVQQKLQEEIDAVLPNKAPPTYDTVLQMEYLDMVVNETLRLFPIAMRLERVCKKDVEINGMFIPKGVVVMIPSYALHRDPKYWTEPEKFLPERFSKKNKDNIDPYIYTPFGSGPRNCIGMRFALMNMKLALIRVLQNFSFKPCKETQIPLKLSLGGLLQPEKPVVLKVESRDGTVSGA", "experiment": "Induction of CYP3A4 in […] at 10 uM", "format": "ADME", "summary_of_the_method": "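CYP3A4 induction tested at 10 μM. Time-dependent inhibition of CYP3A4 tested at up to 50 μM.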"}, "[18]": {"experiment": "Apparent permeability from apical to basolateral side in human CaCo2 cells", "format": "ADME, cell-based", "conditions": "Caco-2", "summary_of_the_method": "as §5"}},
  "data": [
    {"smiles": "CCNC(=O)Nc1ccc(-c2nc(N3CCOC[C@@H]3C)c3c(n2)C(C)(C)S(=O)(=O)C3)cc1", "values": [
      {"measurement": "solubility kinetic", "setting": "[1]", "value": 150, "unit": "µM"},
      {"measurement": "Activity", "setting": "[2]", "value": "Non-Toxic"},
      {"measurement": "Tmax", "setting": "[3]", "value": 30, "unit": "min"},
      {"measurement": "inhibition (INH)", "setting": "Cytochrome P450 1A", "value": "Not Active"},
      {"measurement": "logD", "setting": "[4]", "value": 4.31},
      {"measurement": "AUC(0-inf)", "setting": "[5]", "value": 0.76, "unit": "µM·h"},
      {"measurement": "AUC(0-inf)", "setting": "[6]", "value": 1, "unit": "µM·h"},
      {"measurement": "Vd", "setting": "[7]", "value": 3.1, "unit": "L/kg"},
      {"measurement": "EC50", "setting": "Mus musculus [8]", "value": 0.055, "unit": "µM"},
      {"measurement": "inhibition (INH)", "setting": "Cytochrome P450 2C19", "value": "Not Active"},
      {"measurement": "fraction unbound", "setting": "[9]", "value": 0.31},
      {"measurement": "inhibition (INH)", "setting": "Cytochrome P450 2D6", "value": "Not Active"},
      {"measurement": "clearance", "setting": "[10]", "value": 49, "unit": "mL/min/kg"},
      {"measurement": "Cmax", "setting": "[11]", "value": 710, "unit": "nM"},
      {"measurement": "IC50", "setting": "[12]", "value": 48, "unit": "µM"},
      {"measurement": "Time", "setting": "Mus musculus [13]", "value": "<= 8 hr"},
      {"measurement": "CLH", "setting": "[14]", "value": "< 0.6", "unit": "µL/min/g"},
      {"measurement": "fraction unbound", "setting": "[15]", "value": 0.19},
      {"measurement": "CLH", "setting": "[16]", "value": 1.5, "unit": "µL/min/g"},
      {"measurement": "Papp B→A", "setting": "[17]", "value": 0.102, "unit": "×10⁻⁶ cm/s"},
      {"measurement": "inhibition (INH)", "setting": "Cytochrome P450 2C9", "value": "Not Active"},
      {"measurement": "Activity", "setting": "Cytochrome P450 3A4", "value": "Not Active"},
      {"measurement": "Papp A→B", "setting": "[18]", "value": 0.047, "unit": "×10⁻⁶ cm/s"}
    ]}
  ]
}
